# Assay outcomes: PubChem, several laboratories
# Hits are enriched below; roughly 6.7% of the tested compounds scored in any of these assays.
# CSC inhib = cancer stem cell viability inhibitors, primary screen, luminescence | cancer stem cell-like cells viability | inhibition, % at 7.5 µM | 1.1% of 300,000 active | AID 2717, 2010; in the data active = inhibition above about 75%; tested in HMLE shEcad cells
# GRIN3A LBD mod = binders of NR3A ligand-binding domain, primary screen, biophysical, differential scanning fluorimetry, uHTS. NR3A LBD differential scanning fluorimetry, Tm shift; 0% = protein alone, 100% = glycine-bound protein. Glutamate receptor ionotropic, NMDA 3A (GRIN3A) ligand-binding domain. AID 1259313, 2017. Tm shift relative to glycine control, % at 25 µM. 2.5% of 340,000 active;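 active = melting temperature shift of at least 10% of the positive control shift, at one fixed dose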
# Beta cell apopt = inhibitors of cytokine-induced beta cell apoptosis, primary screen, luminescence; protection from apoptosis, % (concentration not given with the values); 0.8% of 300,000 active; AID 435005, 2010; INS-1E cytokine-induced death, ATP luminescence, 48 h; percent of positive-control rescue, neutral wells zero;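 active = Every replicate reaches about 75%, or at least half do and their mean reaches it too, limit read from the data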;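 also: higher means more ATP so stronger rescue from cytokine killing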
# PREPL inhibitor = PREPL enzyme inhibitors, primary screen, biochemical, fluorescence polarization | 0.68% of 320,000 active | inhibition, % at 5.96 µM | recombinant PREPL, fluorescence polarization activity-based probe; in the data active = inhibition above about 43%
# Target sequence (Q4J6C6 whole entry, looked up): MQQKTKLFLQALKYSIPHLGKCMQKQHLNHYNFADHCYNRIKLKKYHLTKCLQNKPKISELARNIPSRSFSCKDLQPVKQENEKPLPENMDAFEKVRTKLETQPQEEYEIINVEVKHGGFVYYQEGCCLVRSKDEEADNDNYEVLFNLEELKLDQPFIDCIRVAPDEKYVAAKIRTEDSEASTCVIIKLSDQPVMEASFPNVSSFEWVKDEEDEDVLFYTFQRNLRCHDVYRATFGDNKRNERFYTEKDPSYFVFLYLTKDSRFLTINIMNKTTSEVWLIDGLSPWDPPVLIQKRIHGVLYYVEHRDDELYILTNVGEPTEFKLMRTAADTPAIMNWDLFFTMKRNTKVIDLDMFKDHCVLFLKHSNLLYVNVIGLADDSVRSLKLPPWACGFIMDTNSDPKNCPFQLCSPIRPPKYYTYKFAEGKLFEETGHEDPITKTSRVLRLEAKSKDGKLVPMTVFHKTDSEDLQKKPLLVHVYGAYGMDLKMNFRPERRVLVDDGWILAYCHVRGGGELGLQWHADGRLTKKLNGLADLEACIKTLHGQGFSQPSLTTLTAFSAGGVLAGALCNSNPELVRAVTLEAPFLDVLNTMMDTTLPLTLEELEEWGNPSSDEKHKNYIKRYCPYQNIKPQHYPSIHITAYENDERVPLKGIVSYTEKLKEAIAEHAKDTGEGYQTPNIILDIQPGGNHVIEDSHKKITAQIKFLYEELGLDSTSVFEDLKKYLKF
# T cruzi repl = inhibitors of intracellular T. cruzi growth, primary screen, luminescence, NIH3T3 host cells. T. cruzi beta-gal in NIH3T3, 90 h. inhibition, % (concentration not given with the values). 1.4% of 300,000 active. AID 1885, 2009;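 active = mean inhibition across valid replicates above about 55%, limit read from the data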;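 also: signal also drops with host cell toxicity which is not excluded here; higher percent means less beta-gal luminescence so fewer parasites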
#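 Material: NIH/3T3 host cells with β-galactosidase reporter T. cruzi; Input: 5,000 host fibroblasts per well; Medium: DMEM, 2% fetal bovine serum; Compound: 50 nL DMSO compound solution per well; Schedule: 3 h host attachment, then at least 90 h co-culture; Detection: luminescent β-galactosidase signal after 60 min lysis.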
# CHOP inhibitor = inhibitors of CHOP promoter induction, primary screen, cell-based, unfolded protein response, luciferase reporter; CHO-K1 CHOP-promoter luciferase, tunicamycin-induced, 15-18 h; inhibition, % at 10 µM; 3.8% of 220,000 active; AID 2732, 2010;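 active = compounds that reduced the stress-induced luciferase reporter signal by more than about 70% of percent inhibition, limit read from the data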
# Numbers stand for hits; – = inactive; · = no result given.
SMILES,CSC inhib,GRIN3A LBD mod,Beta cell apopt,PREPL inhibitor,T cruzi repl,CHOP inhibitor
Clc1ccc(Cc2ccccn2)cc1,·,–,·,·,·,·
COc1ccc2sc(-c3ccc(SC)cc3)c(/C=C/c3ccc(OC)c(OC)c3)c2c1,–,–,–,–,·,·
O=C(CC1C=CCC1)Nc1ccccc1 (centres undefined),·,–,·,·,·,·
O=C(NN=Cc1c(O)ccc2ccccc12)c1ccc2c(c1)OCO2,–,–,–,–,·,·
Cc1ccc(NC(=O)c2cccc(S(=O)(=O)N3CCN(c4ccccc4)CC3)c2)nc1,–,28,–,–,–,·
COc1ccc(N2CC(C(=O)N(CC(C)C)c3c(N)n(Cc4ccccc4)c(=O)[nH]c3=O)CC2=O)c(OC)c1 (centres undefined),–,–,–,–,–,·
CCOC(=O)c1ccc(NC(=O)c2cc3c(s2)CCC3)cc1,–,–,–,–,–,–
Cc1cc(C(=O)NNc2ccccc2F)no1,–,–,–,–,61,–
Cc1cc(C)cc(NS(=O)(=O)c2ccc3[nH]cc(C(=O)N4CCc5ccccc54)c(=O)c3c2)c1,–,13,–,–,–,–
O=C1[C@H]2[C@@H](c3ccc(Cl)cc3)N3C(=O)N(c4cccc(Br)c4)C(=O)[C@@]3(Cc3ccc(Cl)cc3)[C@H]2C(=O)N1C1CCCCC1,–,–,–,–,65,·
C/C(=N\NC(=O)c1cccc([N+](=O)[O-])c1)c1ccncc1,–,–,–,–,–,–
O=C1/C(=C/c2ccccc2F)SC(=S)N1CC(=O)N1CCCCC1c1cccnc1 (centres undefined),–,–,–,–,–,·
Cc1ccc(-c2nc(N/N=C/c3cccc([N+](=O)[O-])c3)c3ccccc3n2)cc1,–,163,–,–,–,81
Cc1ccc(CS(=O)Cc2ccc(C(=O)NCCc3ccccc3)o2)cc1 (centres undefined),–,–,–,–,–,·
CN(C)c1cccc(/C=C(\C#N)c2ccccc2)c1,–,–,·,–,–,–
O=C(O)c1ccc(Cl)c(S(=O)(=O)Nc2cccc(C(=O)Nc3cccc(C(F)(F)F)c3)c2)c1,·,–,–,–,–,–
COC(=O)c1ccc(C(c2c(C)n(C)n(-c3ccccc3)c2=O)c2c(C)n(C)n(-c3ccccc3)c2=O)cc1,–,–,–,–,–,·
CCOC(=O)C1CCCCN1S(=O)(=O)c1ccc2c(c1)CC(C)N2C(=O)C1CCC1 (centres undefined),–,–,–,–,–,·
CC1(C)Cc2cccc(OCC(=O)N3CCN(S(=O)(=O)c4ccc(F)cc4)CC3)c2O1,–,–,·,–,–,–
Cc1ccc(C(=O)CSc2nc3cc(S(=O)(=O)N4CCOCC4)ccc3o2)cc1,–,–,–,–,–,–
CN1/C(=C\C(=O)C[n+]2ccc3ccccc3c2)C(C)(C)c2ccccc21,·,–,·,·,61,–
O=C(N/N=C/c1ccc([N+](=O)[O-])o1)c1cn(-c2ccccc2)nc1-c1ccccc1,–,13,–,–,60,95
COc1ccc(NC(C)=O)cc1NC(=O)CN1CCN(S(=O)(=O)c2ccc(C(C)C)cc2)CC1,–,–,–,–,–,73
C=CCc1ccccc1OCCn1ccnc1,–,–,–,–,–,–
Cc1cc(C)cc(N(CC(=O)NCc2ccco2)C(=O)CCC(=O)Nc2ccccn2)c1,·,17,·,·,–,–
SMILES,CSC inhib,GRIN3A LBD mod,Beta cell apopt,PREPL inhibitor,T cruzi repl,CHOP inhibitor
COc1cccc(-c2ccc(NC(=O)C3CCCN(Cc4ccc(CO)o4)C3)cc2)c1 (centres undefined),–,–,–,–,–,·
COc1ccc(-c2noc(CCC(=O)NCc3cccnc3)n2)cc1OC,–,–,–,–,–,–
COc1ccccc1CCNC(=O)CSc1nc(=O)[nH]c2c1CCC2,–,–,–,–,–,·
Cc1ccc(CN2CCN(CCCn3cccn3)CC2CCO)cc1 (centres undefined),–,–,–,–,–,–
O=C(NC1CCN(Cc2ccccc2)CC1)c1ccc(Cn2c(=S)[nH]c3ccc(N4CCOCC4)cc3c2=O)cc1,·,–,·,–,60,–
O=C(CCC(=O)c1ccc(Oc2ccccc2)cc1)Nc1cccc(Cl)c1,·,–,–,–,–,–
CC(C)c1c(C(=O)N/N=C/c2ccc(OCc3ccc(F)cc3)cc2)nnn1-c1nonc1N,–,29,–,–,–,·
CC(C)c1cc(C(=O)OCC(=O)NC(=O)NCc2ccco2)c(O)c(C(C)C)c1,–,–,–,–,–,102.1
NC(=O)c1ccsc1NC(=O)COC(=O)c1ccc(Cl)cc1,·,–,·,–,·,·
Cc1ccc(NC2CCCN(C(=O)c3cccs3)C2)cc1C (centres undefined),·,–,·,–,–,·
O=C(CSc1nc2ccccc2s1)Nc1ccc2c(c1)oc1ccccc12,–,39,–,–,–,–
O=C(Cn1c(=O)oc2cc(S(=O)(=O)N3CCCC3)ccc21)N1CCc2ccccc2C1,–,–,–,–,–,85.2
c1ccc2c(c1)CCN(c1nc3ccccc3n3cnnc13)C2,–,–,–,–,–,70
Cc1ccc(S(=O)(=O)NC(CC(C)C)C(=O)N2CCN(C/C=C/c3ccccc3)CC2)cc1 (centres undefined),–,–,–,–,·,·
Cc1cccc(C)c1NC(=O)Cn1c(=O)n(CCCC(=O)NC2CCN(Cc3ccccc3)CC2)c(=O)c2ccccc21,–,–,–,–,–,·
Cc1cccc(N2CCN(C(=O)COc3cccc4c3OC(C)(C)C4)CC2)c1C,–,–,–,–,–,79
Cc1ccc(O)c(-c2cc(-c3ccccc3[N+](=O)[O-])[nH]n2)c1,–,–,–,–,–,–
CC1CCC(C(C)C)C(OCC(O)CNC(C)c2ccccc2)C1 (centres undefined),–,–,–,–,–,93
COc1ccc(OC)c(/C=N/NC(=O)CCc2ccc(O)c(O)c2)c1,–,22,–,–,–,–
COc1ccc(C(=O)NC2CC2)cc1OC1CCN(Cc2cc(C)c(C)cc2C)CC1,–,103,–,–,–,·
Cc1ccc2nc(SCC(=O)c3ccc4c(c3)OCO4)[nH]c2c1,–,–,–,–,–,–
C/C(=N\NC(=O)c1cc(-c2cccc([N+](=O)[O-])c2)n[nH]1)c1ccccc1O,80,26,·,–,61,94
Cc1cccnc1CN1CCN(C(=O)c2cc(COc3ccc4ncccc4c3)on2)CC1,–,–,100,–,–,–
CCn1c2ccccc2c(=O)c2ccccc21,–,–,–,–,–,–
O=C(Nc1cccc(S(=O)(=O)N2CCCCCC2)c1)C1CCC1,·,–,–,–,–,·
COc1ccc(-n2nc([N+](=O)[O-])c(=NCCc3cccc(C)c3)n2O)cc1,–,–,–,–,62.7,–
O=C(O)c1ccc(N/N=C/c2cc(Br)cs2)cc1,–,–,–,–,–,·
Cc1sc(NC(=O)CSC2=NCCS2)nc1-c1ccccc1,·,–,–,–,–,73
Cc1cc(C)nc(NN=C(c2ccccc2)c2ccccc2)n1,–,–,–,–,–,–
